The source made the active and inactive calls. The rule behind the calls is not given here.
Columns and labels:
B-95-8 cell line [1] = assay: In vitro toxicity which caused 50% decrease in [14C]- leucine incorporation by the B-95-8 cells in culture.; assay type: functional, Callitrichidae; conditions: Saguinus oedipus, read-out: ID50 (the source's name)
How it was run: (§1)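 Cells seeded at 10⁴ per well and exposed to compounds for 3 days in RPMI 1640 with 10% fetal calf serum, glutamine and antibiotics, at 37 °C under 5% CO₂. [¹⁴C]-L-leucine (0.5 μCi/mL) was present for the final 24 h. Protein was precipitated with 0.2 N perchloric acid, collected on glass-fibre filters and scintillation-counted. ID50 (μM, 50% drop in incorporation) was read from triplicate dose-response curves.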

NALL-1 [2] = assay: (§2) In vitro toxicity which caused 50% decrease in [14C]- leucine incorporation by the NALL-1 cells in culture.; assay type: functional; conditions: Homo sapiens, read-out: ID50 (the source's name); how it was run: as §1
Raji [3] = assay: (§3) In vitro toxicity which caused 50% decrease in [14C]- leucine incorporation by the Raji cells in culture.; assay type: functional; conditions: Homo sapiens, read-out: ID50 (the source's name); how it was run: as §1
PHA-Ly [4] = assay: In vitro toxicity which caused 50% decrease in [14C]- leucine incorporation by the PHA-LY cells in culture.; assay type: functional; conditions: Homo sapiens, read-out: ID50 (the source's name); how it was run: as §1
MOLT-4 [5] = assay: (§4) In vitro toxicity which caused 50% decrease in [14C]- leucine incorporation by the MOLT-4 cells in culture.; assay type: functional; conditions: Homo sapiens, read-out: ID50 (the source's name); how it was run: as §1
HL-60 [6] = assay: In vitro toxicity which caused 50% decrease in [14C]- leucine incorporation by the HL-60 cells in culture.; assay type: functional; conditions: Homo sapiens, read-out: ID50 (the source's name); how it was run: as §1
U-937 [7] = assay: (§5) In vitro toxicity which caused 50% decrease in [14C]- leucine incorporation by the U-937 cells in culture.; assay type: functional; conditions: Homo sapiens, read-out: ID50 (the source's name); how it was run: as §1
K562 [8] = assay: In vitro toxicity which caused 50% decrease in [14C]- leucine incorporation by the K-562 cells in culture.; assay type: functional; conditions: Homo sapiens, read-out: ID50 (the source's name); how it was run: as §1
B-95-8 cell line [9] = assay: In vitro toxicity which caused 50% decrease in [14C]- leucine incorporation by the B-95-8 cells in culture at 40 uM; IN-Inactive; assay type: functional, cell-based; how it was run: as §1
K562 [10] = assay: In vitro toxicity which caused 50% decrease in [14C]- leucine incorporation by the K-562 cells in culture at 40 uM; IN-Inactive; assay type: functional, cell-based; conditions: Homo sapiens; how it was run: as §1
NALL-1 [11] = assay: In vitro toxicity which caused 50% decrease in [14C]- leucine incorporation by the NALL-1 cells in culture at 40 uM; IN-Inactive; assay type: functional, cell-based; conditions: Homo sapiens; how it was run: as §1
MOLT-4 [12] = assay: In vitro toxicity which caused 50% decrease in [14C]- leucine incorporation by the MOLT-4 cells in culture at 40 uM; IN-Inactive; assay type: functional, cell-based; conditions: Homo sapiens; how it was run: as §1
U-937 [13] = assay: In vitro toxicity which caused 50% decrease in [14C]- leucine incorporation by the U-937 cells in culture at 40 uM; IN-Inactive; assay type: functional, cell-based; conditions: Homo sapiens; how it was run: as §1
Raji [14] = assay: In vitro toxicity which caused 50% decrease in [14C]- leucine incorporation by the Raji cells in culture at 40 uM; IN-Inactive; assay type: functional, cell-based; conditions: Homo sapiens; how it was run: as §1
HL-60 [15] = assay: In vitro toxicity which caused 50% decrease in [14C]- leucine incorporation by the HL-60 cells in culture at 40 uM; IN-Inactive; assay type: functional, cell-based; conditions: Homo sapiens; how it was run: as §1
PHA-Ly [16] = assay: In vitro toxicity which caused 50% decrease in [14C]- leucine incorporation by the PHA-LY cells in culture at 40 uM; IN-Inactive; assay type: functional, cell-based; conditions: Homo sapiens; how it was run: as §1
MOLT-4 [17] = assay: as §4; assay type: cell-based; conditions: human, read-out: ID50 (the source's name); how it was run: as §1
NALL-1 [18] = assay: as §2; assay type: cell-based; conditions: human, read-out: ID50 (the source's name); how it was run: as §1
U-937 [19] = assay: as §5; assay type: cell-based; conditions: human, read-out: ID50 (the source's name); how it was run: as §1
Raji [20] = assay: as §3; assay type: cell-based; conditions: human, read-out: ID50 (the source's name); how it was run: as §1

SMILES	IC50 (B-95-8 cell line [1]) [µM]	IC50 (NALL-1 [2]) [µM]	IC50 (Raji [3]) [µM]	IC50 (PHA-Ly [4]) [µM]	IC50 (MOLT-4 [5]) [µM]	IC50 (HL-60 [6]) [µM]	IC50 (U-937 [7]) [µM]	IC50 (K562 [8]) [µM]	ID50 (B-95-8 cell line [9])	ID50 (K562 [10])	ID50 (NALL-1 [11])	ID50 (MOLT-4 [12])	ID50 (U-937 [13])	ID50 (Raji [14])	ID50 (HL-60 [15])	ID50 (PHA-Ly [16])	CC50 (MOLT-4 [17]) [µM]	CC50 (NALL-1 [18]) [µM]	CC50 (U-937 [19]) [µM]	CC50 (Raji [20]) [µM]
CSc1nc(N(C)C)c2ncn([C@@H]3C[C@@H](O)[C@H](CO)O3)c2n1	116	188	233	260	172	> 300	126	> 300	–	–	–	–	–	–	–	–	–	–	–	–
CN(C)c1nc(Br)nc2c1ncn2[C@@H]1C[C@@H](O)[C@H](CO)O1	> 300	290	> 300	88	> 300	> 300	164	> 300	–	–	–	–	–	–	–	–	–	–	–	–
CN(C)c1nc(N(C)C)c2ncn([C@@H]3C[C@@H](O)[C@H](CO)O3)c2n1	–	–	–	–	–	–	–	–	inactive	inactive	inactive	inactive	inactive	inactive	inactive	inactive	–	–	–	–
CSc1nc(SC)c2ncn([C@@H]3C[C@@H](O)[C@H](CO)O3)c2n1	225	173	170	167	141	> 300	> 300	> 300	–	–	–	–	–	–	–	–	–	–	–	–
CNc1nc(SC)nc2c1ncn2[C@@H]1C[C@@H](O)[C@H](CO)O1	> 300	186	> 300	81	> 300	> 300	> 300	> 300	–	–	–	–	–	–	–	–	–	–	–	–
CSc1nc(N)c2ncn([C@@H]3C[C@@H](O)[C@H](CO)O3)c2n1	> 300	96	107	82	> 300	> 300	> 300	> 300	–	–	–	–	–	–	–	–	–	–	–	–
CNc1nc(Br)nc2c1ncn2[C@@H]1C[C@@H](O)[C@H](CO)O1	253	230	80	30	177	143	140	110	–	–	–	–	–	–	–	–	–	–	–	–
Nc1nc(Br)nc2c1ncn2[C@@H]1C[C@@H](O)[C@H](CO)O1	6	–	–	1.6	–	41	–	83	–	–	–	–	–	–	–	–	3.2	12	0.8	0.7
CN(C)c1nc(N)c2ncn([C@@H]3C[C@@H](O)[C@H](CO)O3)c2n1	182	> 300	125	> 300	> 300	> 300	> 300	> 300	–	–	–	–	–	–	–	–	–	–	–	–

Reference: ChEMBL document CHEMBL1124795, “Synthesis and cytotoxicity of deoxyadenosine analogues: isomer distribution in the sodium salt glycosylation of 2,6-disubstituted purines” (J Med Chem, 1990)
